Measurements from ChEMBL document CHEMBL3853311, “Deuterium-Labeled Precursor Feeding Reveals a New pABA-Containing Meroterpenoid from the Mango Pathogen Xanthomonas citri pv. mangiferaeindicae” (J Nat Prod, 2016).
The source made the active and inactive calls. No cut-off for these calls is given here.

Key:
[1] = Cytotoxicity against human Caco2 cells assessed as decrease in cell viability after 48 hrs by MTT assay; type: functional, cell-based; details: Caco-2, 48 h
In short: (§1)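 Cells kept in DMEM/F12 with 10% FBS, 2 mM glutamine, penicillin/streptomycin at 37 °C, 5% CO2; exponential-phase cells seeded at 1 × 10^4/well for 24 h. Treated at 0.2, 2 and 20 μg/mL for 48 h at 37 °C; vehicle controls = 100% viability. Formazan dissolved in DMSO, read at 570 nm (620 nm reference). IC50 by four-parameter logistic fit, ≥3 independent measurements, ±95% CI.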

[2] = Cytotoxicity against human MDA-MB-231 cells assessed as decrease in cell viability after 48 hrs by MTT assay; type: functional, cell-based; details: MDA-MB-231, 48 h; in short: as §1
[3] = Cytotoxicity against human MPanc96 cells assessed as decrease in cell viability after 48 hrs by MTT assay; type: functional, cell-based; details: MPANC96, 48 h; in short: as §1
[4] = Cytotoxicity against human A549 cells assessed as decrease in cell viability after 48 hrs by MTT assay; type: functional, cell-based; details: A549, 48 h; in short: as §1
[5] = Cytotoxicity against human 253JBV cells assessed as decrease in cell viability after 48 hrs by MTT assay; type: functional, cell-based; in short: as §1
[6] = Cytotoxicity against human U87MG cells assessed as decrease in cell viability after 48 hrs by MTT assay; type: functional, cell-based, U-87MG ATCC; details: U-87 MG; in short: as §1
[7] = Cytotoxicity against human MCF7 cells assessed as decrease in cell viability after 48 hrs by MTT assay; type: functional, cell-based; details: MCF7, 48 h; in short: as §1
[8] = Cytotoxicity against human PC3 cells assessed as decrease in cell viability after 48 hrs by MTT assay; type: functional, cell-based; details: PC-3, 48 h; in short: as §1
[9] = Cytotoxicity against HEK293 cells assessed as decrease in cell viability after 48 hrs by MTT assay; type: toxicity, cell-based; details: human; in short: as §1
[10] = Cytotoxicity against human HeLa cells assessed as decrease in cell viability after 48 hrs by MTT assay; type: functional, cell-based; in short: as §1
MDA-MB-231 [11] = assay: Induction of autophagy in human MDA-MB-231 cells assessed as decrease in p62 levels at 2 times IC50 after 24 to 48 hrs by immunoblot analysis; type: functional, cell-based
In short: (§2)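 Cells seeded at 2.5 × 10^5/well, treated 24 h later at 1/2 IC50, IC50 and 2× IC50 (legend says 24 h, methods 48 h). Controls: MG132 4.76 μg/mL, BafA1 0.1 μg/mL, DMSO. Lysed in RIPA with protease inhibitors, BCA protein assay, 30 μg on 15% Tris/glycine SDS-PAGE. Blotted for LC3-I/II, p62 and polyubiquitinated proteins with HRP secondary and ECL detection.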

Homo sapiens [12] = organism: Homo sapiens; assay: Induction of autophagy in human 253JBV cells assessed as conversion of LC3-1 to LC3-2 at IC50 to 2 times IC50 after 24 to 48 hrs by immunoblot analysis; type: functional, cell-based; in short: as §2
Homo sapiens [13] = organism: Homo sapiens; assay: Induction of autophagy in human 253JBV cells assessed as vacuole formation at 20 ug/ml after 48 hrs by microscopy; type: functional, cell-based
In short: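 Bladder cells grown 48 h untreated or with 20 μg/mL test agent, then inspected for morphology and vacuoles by inverted light microscopy against the control group.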

MDA-MB-231 [14] = assay: Induction of autophagy in human MDA-MB-231 cells assessed as decrease in polyubiquitinated protein levels at IC50 to 2 times IC50 after 24 to 48 hrs by immunoblot analysis; type: functional, cell-based; in short: as §2
MDA-MB-231 [15] = assay: Induction of autophagy in human MDA-MB-231 cells assessed as conversion of LC3-1 to LC3-2 at IC50 to 2 times IC50 after 24 to 48 hrs by immunoblot analysis; type: functional, cell-based; in short: as §2
Homo sapiens [16] = organism: Homo sapiens; assay: Induction of autophagy in human 253JBV cells assessed as decrease in p62 levels at 2 times IC50 after 24 to 48 hrs by immunoblot analysis; type: functional, cell-based; in short: as §2
HeLa [17] = assay: Induction of autophagy in human HeLa cells assessed as decrease in p62 levels at IC50 after 24 to 48 hrs by immunoblot analysis; type: functional, cell-based; in short: as §2
HeLa [18] = assay: Induction of autophagy in human HeLa cells assessed as conversion of LC3-1 to LC3-2 at IC50 to 2 times IC50 after 24 to 48 hrs by immunoblot analysis; type: functional, cell-based; in short: as §2
Homo sapiens [19] = organism: Homo sapiens; assay: Induction of autophagy in human 253JBV cells assessed as decrease in polyubiquitinated protein levels at IC50 after 24 to 48 hrs by immunoblot analysis; type: functional, cell-based; in short: as §2
HeLa [20] = assay: Induction of autophagy in human HeLa cells assessed as decrease in p62 levels at IC50 after 24 to 48 hrs by immunoblot analysis

SMILES	IC50 [1] [µM]	IC50 [2] [µM]	IC50 [3] [µM]	IC50 [4] [µM]	IC50 [5] [µM]	IC50 [6] [µM]	IC50 [7] [µM]	IC50 [8] [µM]	IC50 at 48 h [9] [µM]	IC50 [10] [µM]	Activity (MDA-MB-231 [11])	Activity (Homo sapiens [12])	Activity (Homo sapiens [13])	Activity (MDA-MB-231 [14])	Activity (MDA-MB-231 [15])	Activity (Homo sapiens [16])	Activity (HeLa [17])	Activity (HeLa [18])	Activity (Homo sapiens [19])	Activity (HeLa [20])
C=C1C(=O)O[C@@H]2C3O[C@]3(C)CC/C=C(\C)CC[C@@H]12 (stereo not given in full)	23.4	4.36	20.3	22	25.3	4.86	27.7	13	3.1	23.1	–	–	–	–	–	–	–	–	–	–
C/C(=C\CC/C(C)=C/Cc1cc(C(=O)O)ccc1N)CC/C=C(\C)CC/C=C(\C)CCC(=O)O	25.9	12.9	36.4	25.8	36.5	> 42.8	> 42.8	42.3	6.45	18.2	Active	Active	Active	Active	Active	Active	Active	Active	Active	Active
